From ChEMBL document CHEMBL1151769, “Triprenylated flavonoids from Dorstenia psilurus and their alpha-glucosidase inhibition properties” (J Nat Prod, 2008)
Active and inactive are the calls of the source. The rule behind the calls is not given here.

Legend:
[1] = Inhibition of yeast alpha-D-glucosidase; set-up: species or system Saccharomyces
Summary of the method: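 α-Glucosidase (500 units/mL) with p-nitrophenyl glucopyranoside (0.7 mM final) in 50 mM phosphate buffer pH 6.9, 1% v/v DMSO, 37 °C, 10 min, with or without a range of inhibitor concentrations. Stopped with an equal volume of 100 mM Na2CO3, and p-nitrophenol read at 400 nm. Rate taken from the linear slope of 1-min readings. IC50 derived by kinetic fitting.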

[2] = Inhibition of jack bean beta-D-mannosidase; set-up: species or system Canavalia ensiformis
[3] = Inhibition of sweet almonds beta-D-glucosidase; set-up: species or system Prunus dulcis
[4] = tested on: Canavalia ensiformis; test: Inhibition of jack bean beta-D-mannosidase at 800 uM
[5] = tested on: Prunus dulcis; test: Inhibition of sweet almonds beta-D-glucosidase at 800 uM

SMILES	IC50 [1] [µM]	IC50 [2] [µM]	IC50 [3] [µM]	Activity [4]	Activity [5]
CC(C)=CCc1ccc(-c2oc3c(CC=C(C)C)c(O)c(CC=C(C)C)c(O)c3c(=O)c2O)cc1O [DORSILURIN F]	4.13	192	117		
C=C(C)[C@@H](O)Cc1ccc(-c2oc3c(CC=C(C)C)c(O)c4c(c3c(=O)c2O)OC(C)(C)CC4)cc1O [DORSILURIN H]	24		671	inactive	
C=C(C)[C@@H](O)Cc1ccc(-c2oc3c(CC=C(C)C)c(O)c(CC=C(C)C)c(O)c3c(=O)c2O)cc1O [DORSILURIN G]	7.51	232	431		
C=C(C)[C@@H](O)Cc1ccc(-c2oc3c4c(c(CC=C(C)C)c(O)c3c(=O)c2O)OC(C)(C)CC4)cc1O [DORSILURIN I]	21.5		431	inactive	
CC(C)=CCc1c(O)c(CC=C(C)C)c2oc(-c3ccc4c(c3)OC(C)(C)C=C4)c(O)c(=O)c2c1O [DORSILURIN C]	11.2	358	422		

The next lines start with the values.

IC50 [1] [µM]	IC50 [2] [µM]	IC50 [3] [µM]	Activity [4]	Activity [5]	SMILES
16.9	518	317			CC(C)=CCc1ccc(-c2oc3c(CC=C(C)C)c(O)c4c(c3c(=O)c2O)OC(C)(C)CC4)cc1O [DORSILURIN J]
44			inactive	inactive	CC(C)=CCc1ccc(-c2oc3c4c(c5c(c3c(=O)c2O)OC(C)(C)CC5)OC(C)(C)CC4)cc1O [DORSILURIN K]
426					OC[C@H]1NC[C@H](O)[C@@H](O)[C@@H]1O [DUVOGLUSTAT]
